Data on 17 compounds can be found in ChEMBL document CHEMBL3046321, “Preparation of achiral and chiral (E)-enaminopyran-2,4-diones and their phytotoxic activity” (2009).

The subject of experiment [1] is Cucumis sativus. The experiment is described as follows: Phytotoxic activity against Cucumis sativus (cucumber)seeds assessed as inhibition of radicle growth at 10^-4 mol/l at 25 degC after 72 hr by filter-paper based radicle elongation assay. It counts as functional. The procedure, abridged:
(§1)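 Test compounds suspended and sonicated 5 min. Aliquots of 4 mL wetted two sheets of filter paper in glass Petri dishes, with 20 seeds per dish. Tested at 10⁻⁴ and 10⁻³ mol L⁻¹. Incubated 72 h at 25 °C under fluorescent light. Radicle length measured and germination recorded (radicle ≥1 mm). Completely randomized design, five replications. Results as % radicle growth inhibition vs untreated controls; Tukey's test, P 0.05.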

Experiment [2] has as its system Ipomoea grandifolia. The experiment is described as follows: Phytotoxicity against Ipomoea grandifolia seeds assessed as inhibition of root biomass development at […] measured at 21 days after seed sowing by green house trials.
Experiment [3] concerns Urochloa decumbens. Put plainly: Stimulation of root biomass development in Urochloa decumbens pregerminated seeds at 5x10'-4 mol/l at 28 degC after 24 to 48 hr by sand based radicle elongation assay. It counts as functional.
In experiment [4] the test system is Ipomoea grandifolia. Put plainly: Phytotoxicity against Ipomoea grandifolia pre-germinated seeds assessed as inhibition of root biomass development at 5x10'-4 mol/l at 28 degC after 24 to 48 hr by sand based radicle elongation assay. It counts as functional.
Experiment [5] deals with Urochloa decumbens. The experiment is described as follows: Phytotoxicity against Urochloa decumbens seeds assessed as inhibition of root biomass development at 5x10'-5 mol/kg measured at 21 days after seed sowing by green house trials. It counts as functional.
The test system of experiment [6] is Urochloa decumbens. Put plainly: Phytotoxicity against Urochloa decumbens seeds assessed as inhibition of aerial parts development at 5x10'-5 mol/kg measured at 21 days after seed sowing by green house trials. It counts as functional.
The test system of experiment [7] is Sorghum bicolor. Put plainly: Phytotoxic activity against Sorghum bicolor seeds assessed as inhibition of radicle growth at 10^-3 mol/l at 25 degC after 72 hr by filter-paper based radicle elongation assay. It counts as functional. The method, boiled down:
as §1

Experiment [8] deals with Sorghum bicolor. The experiment is described as follows: Phytotoxic activity against Sorghum bicolor seeds assessed as inhibition of radicle growth at 10^-4 mol/l at 25 degC after 72 hr by filter-paper based radicle elongation assay. It counts as functional. The method, boiled down: as §1
Experiment [9] has as its system Cucumis sativus. The experiment is described as follows: Phytotoxic activity against Cucumis sativus (cucumber)seeds assessed as inhibition of radicle growth at 10^-3 mol/l at 25 degC after 72 hr by filter-paper based radicle elongation assay. It counts as functional. The method, boiled down:
as §1

The subject of experiment [10] is Ipomoea grandifolia. The experiment is described as follows: Phytotoxicity against Ipomoea grandifolia seeds assessed as inhibition of aerial parts development at 5x10'-5 mol/kg measured at 21 days after seed sowing by green house trials. It counts as functional.
For experiment [11], the system named is Urochloa decumbens. The experiment is described as follows: Stimulation of aerial parts development in Urochloa decumbens pregerminated seeds at 5x10'-4 mol/l at 28 degC after 24 to 48 hr by sand based radicle elongation assay. It counts as functional.
The subject of experiment [12] is Ipomoea grandifolia. The experiment is described as follows: Phytotoxicity against Ipomoea grandifolia pre-germinated seeds assessed as inhibition of aerial parts development at 5x10'-4 mol/l at 28 degC after 24 to 48 hr by sand based radicle elongation assay. It counts as functional.
Experiment [13] has as its system Urochloa decumbens. Put plainly: Phytotoxicity against Urochloa decumbens pregerminated seeds assessed as inhibition of aerial parts development at 5x10'-4 mol/l at 28 degC after 24 to 48 hr by sand based radicle elongation assay. It counts as functional.
In experiment [14] the test system is Urochloa decumbens. The experiment is described as follows: Phytotoxicity against Urochloa decumbens pregerminated seeds assessed as inhibition of root biomass development at 5x10'-4 mol/l at 28 degC after 24 to 48 hr by sand based radicle elongation assay. It counts as functional.

Structures are written as SMILES.

As a reminder, the inhibition is the relative decrease from the control value, in per cent. As to `COC(=O)[C@@H](N/C(C)=C1\C(=O)C=C(C)OC1=O)C(C)C`, the inhibition at 100 µM is -6.4% in the experiment on Cucumis sativus [1] and 17.2% with Sorghum bicolor [8]. For the same compound, the “inhibition (INH)” value with Ipomoea grandifolia [2] was 65.3%; in the experiment on Urochloa decumbens [5], -45.7%; in the experiment on Urochloa decumbens [6], -47.4%; in the experiment with Ipomoea grandifolia [10], 67.7%. In addition, the Activity with Urochloa decumbens [3] and with Urochloa decumbens [11] was 46% each time. Further, the inhibition at 500 µM in the experiment with Ipomoea grandifolia [4] amounted to 65%; with Ipomoea grandifolia [12], 68%. In addition, the inhibition at 1000 µM was 70.5% with Sorghum bicolor [7] and 80.8% with Cucumis sativus [9].

`COC(=O)[C@H](C)N/C(C)=C1\C(=O)C=C(C)OC1=O`: the inhibition at 100 µM in the experiment on Cucumis sativus [1] was -0.3%; in the experiment on Sorghum bicolor [8], 21.6%. The “inhibition (INH)” value in the experiment on Ipomoea grandifolia [2] is listed as 61.7%; with Urochloa decumbens [5] it was 43.4%; with Urochloa decumbens [6], 33.3%; in the experiment with Ipomoea grandifolia [10] it was 56.9%. The inhibition at 500 µM stood at 62% with Ipomoea grandifolia [4], 33% with Urochloa decumbens [13], 46% in the experiment on Urochloa decumbens [14] and 57% with Ipomoea grandifolia [12]. Further, the inhibition at 1000 µM in the experiment with Sorghum bicolor [7] came to 71.7%; in the experiment with Cucumis sativus [9] it was 76.3%.

On to `COC(=O)[C@H](Cc1ccccc1)N/C(C)=C1\C(=O)C=C(C)OC1=O`, for which the values for the inhibition at 100 µM in the experiment with Cucumis sativus [1] and in the experiment with Sorghum bicolor [8] were 2.1% and -10.8%, respectively. The inhibition at 1000 µM with Sorghum bicolor [7] came to 24.4%; in the experiment on Cucumis sativus [9] it was 63.1%.

As for `CC1=CC(=O)/C(=C(/C)NNc2ccc([N+](=O)[O-])cc2[N+](=O)[O-])C(=O)O1`, the inhibition at 100 µM came out at 23.4% in the experiment on Cucumis sativus [1] and 8.3% in the experiment on Sorghum bicolor [8]. The inhibition at 1000 µM in the experiment on Sorghum bicolor [7] came out at 75.8%; in the experiment with Cucumis sativus [9] it was 77.6%.

With `CCCCN/C(C)=C1\C(=O)C=C(C)OC1=O`, the inhibition at 100 µM is -10.4% in the experiment with Cucumis sativus [1] and 48.3% with Sorghum bicolor [8]. Further, the inhibition at 1000 µM is 79.7% in the experiment on Sorghum bicolor [7] and 44% in the experiment on Cucumis sativus [9].

`CC1=CC(=O)/C(=C(/C)NNc2ccccc2)C(=O)O1`: the inhibition at 100 µM is 29.5% in the experiment on Cucumis sativus [1] and -26.5% with Sorghum bicolor [8]. Moreover, the results for the inhibition at 1000 µM in the experiment with Sorghum bicolor [7] and in the experiment on Cucumis sativus [9] were 27.2% and 19.2%, respectively.

With `COc1ccc(N/C(C)=C2\C(=O)C=C(C)OC2=O)cc1`, the inhibition at 100 µM in the experiment on Cucumis sativus [1] amounted to 1.4%; in the experiment on Sorghum bicolor [8], 28.4%. Besides, the inhibition at 1000 µM was determined as 48.2% with Sorghum bicolor [7] and 33.4% with Cucumis sativus [9].

In the case of `COC(=O)CN/C(C)=C1\C(=O)C=C(C)OC1=O`, the results for the inhibition at 100 µM in the experiment on Cucumis sativus [1] and in the experiment on Sorghum bicolor [8] were -15.3% and 7%, respectively. The “inhibition (INH)” value with Ipomoea grandifolia [2] stood at 34.3%; in the experiment with Urochloa decumbens [5], 43.3%; in the experiment on Urochloa decumbens [6], 33.3%; with Ipomoea grandifolia [10], 41.7%. Moreover, the inhibition at 500 µM is 34% in the experiment with Ipomoea grandifolia [4], 33% with Urochloa decumbens [13], 44% in the experiment on Urochloa decumbens [14] and 42% in the experiment on Ipomoea grandifolia [12]. The inhibition at 1000 µM came to 59.3% with Sorghum bicolor [7] and 69.1% with Cucumis sativus [9].

As for `CC1=CC(=O)/C(=C(/C)Nc2cc(Cl)c([N+](=O)[O-])cc2O)C(=O)O1`, the inhibition at 100 µM was found to be 21.8% with Cucumis sativus [1] and 4.3% in the experiment with Sorghum bicolor [8]. Further, the “inhibition (INH)” value with Ipomoea grandifolia [2] is 32%; with Urochloa decumbens [5] it was -24%; with Urochloa decumbens [6] it was -20.3%; in the experiment with Ipomoea grandifolia [10], 43.7%. For the same compound, the Activity is recorded as 24% with Urochloa decumbens [3] and 20% with Urochloa decumbens [11]. In addition, the inhibition at 1000 µM in the experiment on Sorghum bicolor [7] amounted to 64.4%; with Cucumis sativus [9] it was 81.4%.

As to `CC1=CC(=O)/C(=C(/C)Nc2cc([N+](=O)[O-])ccc2O)C(=O)O1`, the inhibition at 100 µM with Cucumis sativus [1] was -12.4%; in the experiment with Sorghum bicolor [8] it was 3.9%. The “inhibition (INH)” value with Ipomoea grandifolia [2] stood at 79.9%; with Urochloa decumbens [5], 15.3%; in the experiment on Urochloa decumbens [6], 15%; in the experiment on Ipomoea grandifolia [10] it was 78.9%. The inhibition at 500 µM with Ipomoea grandifolia [4] stood at 81%; with Urochloa decumbens [13] it was 15%; with Urochloa decumbens [14], 15%; in the experiment with Ipomoea grandifolia [12] it was 76%. Besides, the inhibition at 1000 µM in the experiment on Sorghum bicolor [7] is 55.6%; in the experiment on Cucumis sativus [9], 58.1%.

Take `CC1=CC(=O)/C(=C(/C)Nc2ccccc2Cl)C(=O)O1`: the inhibition at 100 µM with Cucumis sativus [1] was found to be 54.5%; in the experiment on Sorghum bicolor [8], 32.9%. In addition, the inhibition at 1000 µM is 85.2% in the experiment on Sorghum bicolor [7] and 88.3% with Cucumis sativus [9].

In the case of `CC1=CC(=O)/C(=C(/C)Nc2ccccc2O)C(=O)O1`, the inhibition at 100 µM in the experiment on Cucumis sativus [1] stood at 7.8%; in the experiment with Sorghum bicolor [8], 39.9%. Also, the values for the inhibition at 1000 µM in the experiment on Sorghum bicolor [7] and with Cucumis sativus [9] were 73.7% and 69.3%, respectively.

As to `CC1=CC(=O)/C(=C(/C)Nc2ccccc2)C(=O)O1`, the inhibition at 100 µM with Cucumis sativus [1] is -10.4%; with Sorghum bicolor [8], 7.2%. For the same compound, the results for the inhibition at 1000 µM with Sorghum bicolor [7] and in the experiment with Cucumis sativus [9] were 62% and 81.1%, respectively.

As for `CCCN/C(C)=C1\C(=O)C=C(C)OC1=O`, the inhibition at 100 µM with Cucumis sativus [1] is -15.7%; with Sorghum bicolor [8], 19.9%. Further, the inhibition at 1000 µM in the experiment on Sorghum bicolor [7] was found to be 75.4%; with Cucumis sativus [9] it was 46.2%.

`CC[C@H](C)N/C(C)=C1\C(=O)C=C(C)OC1=O`: the inhibition at 100 µM is 15% in the experiment on Cucumis sativus [1] and 46.2% in the experiment on Sorghum bicolor [8]. Moreover, the “inhibition (INH)” value in the experiment on Ipomoea grandifolia [2] came to 83%; in the experiment with Urochloa decumbens [5], 65.5%; with Urochloa decumbens [6], 70.8%; with Ipomoea grandifolia [10], 84.4%. Besides, the inhibition at 500 µM is 81% in the experiment with Ipomoea grandifolia [4], 71% in the experiment with Urochloa decumbens [13], 66% in the experiment on Urochloa decumbens [14] and 84% with Ipomoea grandifolia [12]. Further, the inhibition at 1000 µM with Sorghum bicolor [7] is 79.3%; in the experiment on Cucumis sativus [9] it was 87.5%.

As to `CC1=CC(=O)/C(=C(/C)NCc2ccccc2)C(=O)O1`, the inhibition at 100 µM stood at 20.1% in the experiment with Cucumis sativus [1] and 45% with Sorghum bicolor [8]. Further, the “inhibition (INH)” value came to 79.6% in the experiment on Ipomoea grandifolia [2], 39.3% with Urochloa decumbens [5], 22.8% in the experiment with Urochloa decumbens [6] and 85.9% in the experiment with Ipomoea grandifolia [10]. The inhibition at 500 µM in the experiment with Ipomoea grandifolia [4] came to 81%; with Ipomoea grandifolia [12], 84%. Besides, the results for the inhibition at 1000 µM in the experiment with Sorghum bicolor [7] and with Cucumis sativus [9] were 70.8% and 65.5%, respectively.

For `CC(=O)C1C(=O)C=C(C)OC1=O` (stereo not drawn) [DEHYDROACETIC ACID], the inhibition at 100 µM turned out to be 36.7% in the experiment with Cucumis sativus [1] and 34.6% in the experiment on Sorghum bicolor [8]. In addition, the “inhibition (INH)” value in the experiment with Ipomoea grandifolia [2] was 40.7%; in the experiment on Urochloa decumbens [5] it was -67.7%; in the experiment on Urochloa decumbens [6] it was -41.2%; with Ipomoea grandifolia [10], 7.6%. The Activity with Urochloa decumbens [3] was 68%; with Urochloa decumbens [11], 41%. The values for the inhibition at 500 µM in the experiment with Urochloa decumbens [13] and in the experiment with Urochloa decumbens [14] were 8% and 41%, respectively. Moreover, the inhibition at 1000 µM with Sorghum bicolor [7] stood at 82.7%; with Cucumis sativus [9], 87.6%.
